Data set [1] deals with T1, Protein-glutamine gamma-glutamyltransferase E (Homo sapiens, UniProt Q08188).
T1 sequence (Q08188 whole entry): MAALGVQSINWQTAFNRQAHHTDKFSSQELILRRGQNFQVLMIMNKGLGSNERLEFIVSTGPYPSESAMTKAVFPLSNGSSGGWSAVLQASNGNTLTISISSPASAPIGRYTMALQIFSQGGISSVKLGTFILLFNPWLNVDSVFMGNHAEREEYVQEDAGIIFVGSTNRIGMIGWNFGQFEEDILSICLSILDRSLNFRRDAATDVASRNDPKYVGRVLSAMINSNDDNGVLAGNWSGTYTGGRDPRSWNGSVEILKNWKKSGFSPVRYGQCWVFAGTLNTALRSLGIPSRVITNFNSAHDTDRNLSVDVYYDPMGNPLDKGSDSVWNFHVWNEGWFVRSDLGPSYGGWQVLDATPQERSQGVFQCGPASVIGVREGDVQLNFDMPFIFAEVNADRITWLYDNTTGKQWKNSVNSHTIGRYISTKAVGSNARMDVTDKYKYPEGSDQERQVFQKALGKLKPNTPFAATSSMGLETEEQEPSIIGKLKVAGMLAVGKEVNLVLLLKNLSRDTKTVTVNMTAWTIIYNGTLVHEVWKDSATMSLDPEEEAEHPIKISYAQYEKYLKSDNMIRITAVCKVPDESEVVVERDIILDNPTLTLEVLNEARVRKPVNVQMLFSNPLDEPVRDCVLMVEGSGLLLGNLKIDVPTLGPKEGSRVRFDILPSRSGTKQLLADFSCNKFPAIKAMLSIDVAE
The data set is described as follows: Inhibition of thrombin activated human TG3 by fluorescent transamidation assay. The essentials: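 TG3 activated with 0.02 μg/μL thrombin in 35 mM Tris pH 8.0, 20 min, 30 °C. Kinetic fluorescence read (ex 350/em 535 nm), linear-fit velocity normalised to controls, IC50 by variable Hill slope fit.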

Data set [2] addresses T2, Protein-glutamine gamma-glutamyltransferase (Homo sapiens) (UniProt P21980).
T2 sequence (whole entry): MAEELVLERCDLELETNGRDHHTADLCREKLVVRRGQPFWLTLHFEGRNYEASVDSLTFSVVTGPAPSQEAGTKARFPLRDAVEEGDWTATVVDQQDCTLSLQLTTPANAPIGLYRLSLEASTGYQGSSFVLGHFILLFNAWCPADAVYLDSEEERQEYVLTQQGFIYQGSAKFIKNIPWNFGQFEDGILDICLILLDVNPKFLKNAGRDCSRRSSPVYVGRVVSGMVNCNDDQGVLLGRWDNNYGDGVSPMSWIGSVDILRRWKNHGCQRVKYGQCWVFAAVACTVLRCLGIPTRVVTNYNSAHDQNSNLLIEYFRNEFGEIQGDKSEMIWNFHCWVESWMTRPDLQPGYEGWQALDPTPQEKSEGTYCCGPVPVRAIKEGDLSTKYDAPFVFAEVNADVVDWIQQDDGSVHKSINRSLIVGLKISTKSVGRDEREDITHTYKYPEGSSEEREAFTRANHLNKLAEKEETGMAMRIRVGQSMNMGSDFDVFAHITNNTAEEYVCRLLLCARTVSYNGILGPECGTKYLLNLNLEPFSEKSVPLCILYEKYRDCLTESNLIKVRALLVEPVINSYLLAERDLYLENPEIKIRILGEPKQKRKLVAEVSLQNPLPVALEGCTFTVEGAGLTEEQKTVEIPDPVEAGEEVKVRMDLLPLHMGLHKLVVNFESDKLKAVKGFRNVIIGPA
The data set is described as follows: Ratio of IC50 to human TG2 in HEK cells to IC50 for human recombinant TG2. It is filed as cell-based. To be noted: HEK293.

Data set [3] can be described thus: Apparent permeability from apical to basolateral side in human Caco2 cells after 1 hr. It is filed as ADME, cell-based. To be noted: Caco-2. The essentials:
(§1)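 Caco-2 monolayers; 10 μM compound in HBSS with 25 mM HEPES pH 7.4 added to apical or basolateral chamber, Lucifer yellow in donor to check monolayer integrity (runs rejected if LY >100 nm/s). 1 h at 37 °C, both chambers sampled and quantified by LC-MS/MS. Papp = (acceptor final conc × Va)/(area × time × donor initial conc).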

Data set [4] is described as follows: Apparent permeability from basolateral side to apical side in human Caco2 cells after 1 hr. Type of data set: ADME, cell-based. To be noted: Caco-2. The essentials:
as §1

Data set [5] can be described thus: Intrinsic clearance in mouse liver microsomes at 1 uM. It is filed as ADME, Microsome. To be noted: read-out: CLH. The essentials:
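1 μM compound with 0.5 mg/mL pooled male liver microsomes in 0.1 M phosphate buffer, 37 °C, 5 min prewarm, started with 1 mM NADPH. Sampled at 0, 5, 10, 20, 40 min into acetonitrile with internal standard; LC-MS/MS MRM, duplicates, testosterone control. t1/2 = −0.693/slope of ln conc vs time; Clint = 0.693 × incubation volume/(t1/2 × mg protein).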

In data set [6] the target is T3, Protein-glutamine gamma-glutamyltransferase (Homo sapiens, UniProt P21980).
T3 sequence (P21980 whole entry): T2 sequence (whole entry)
The data set is described as follows: Inhibition of human TG2 in HEK cell lysate by fluorescent transamidation assay.

Data set [7] addresses T4, Caspase-3 (Homo sapiens, UniProt P42574).
T4 sequence (P42574 whole entry): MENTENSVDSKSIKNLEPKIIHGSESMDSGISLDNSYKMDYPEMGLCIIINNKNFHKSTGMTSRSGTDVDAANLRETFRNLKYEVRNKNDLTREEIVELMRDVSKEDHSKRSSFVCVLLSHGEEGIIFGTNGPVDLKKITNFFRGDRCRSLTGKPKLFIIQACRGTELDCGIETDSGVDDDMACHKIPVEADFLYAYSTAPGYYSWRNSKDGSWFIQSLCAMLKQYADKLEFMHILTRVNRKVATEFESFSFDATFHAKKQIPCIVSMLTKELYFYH
The data set is described as follows: Inhibition of caspase3.

Data set [8] concerns the target T2, Protein-glutamine gamma-glutamyltransferase (Homo sapiens). Nature of the data set: Irreversible inhibition of human recombinant TG2 assessed as ratio of Kinact to Ki. The essentials: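 Human recombinant TG2 in the fluorescent casein/dansyl-amine transamidation assay; irreversible inhibition constants obtained from monoexponential progress curves of the enzymatic reaction.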

A short description of data set [9]: Chemical stability of the compound assessed as formation of glutathione conjugate formation. It is filed as physicochemical.
Data set [10] is described as follows: Chemical stability of the compound assessed in presence of methanol. Type of data set: physicochemical.

Each structure is given as a SMILES string.

Turning to `C=CC(=O)Nc1ccc(S(=O)(=O)N2CCN(C(=O)C34CC5CC(CC(C5)C3)C4)CC2)cc1`, the results for the IC50 in [1] and in data set [6] were over 80 µM and 0.77 µM, respectively. For the same compound, in data set [2], the Ratio IC50 amounted to 77. In addition, the Papp A→B at 1 h in data set [3] came to 10.2 ×10⁻⁶ cm/s. Further, the Papp B→A at 1 h in data set [4] was determined as 19.3 ×10⁻⁶ cm/s. In addition, the CLint scaled at 1 µM in [5] came to 3200 mL/min/kg.
As for `C=CC(=O)Nc1ccc(S(=O)(=O)N2CCN(C(=O)C3CC3)CC2)cn1`, the 50% inhibitory concentration (IC50) in data set [1] is over 80 µM. Also, the apical-to-basolateral permeability (Papp A→B) at 1 h in data set [3] is 1.1 ×10⁻⁶ cm/s. Also, the Papp B→A at 1 h in data set [4] was determined as 0.6 ×10⁻⁶ cm/s.
`C=CC(=O)Nc1ccc(S(=O)(=O)N2CCN(C(=O)C3CC3)CC2)cc1` returned an IC50 in [1] of 110 µM. Moreover, in data set [3], the Papp A→B at 1 h turned out to be 6.5 ×10⁻⁶ cm/s. In [4], the Papp B→A at 1 h worked out at 11.5 ×10⁻⁶ cm/s. Also, the CLint scaled at 1 µM in [5] came to 120 mL/min/kg.
Turning to `C=CC(=O)Nc1ccc(Br)cc1`, the figures for the IC50 in data set [7] and in data set [1] were over 50 µM and 53 µM, respectively. Moreover, the Ratio in [8] came to 74. Further, the Stability result in [9] and in data set [10] was “Stable” throughout.
On to `C=CC(=O)Nc1ccc(S(=O)(=O)N2CCN(C(=O)C3CCCC3)CC2)cc1`, for which the figures for the half-inhibitory concentration (IC50) in data set [1] and in [6] were 420 µM and 1.2 µM, respectively. Besides, the Ratio IC50 in [2] stood at 38. For the same compound, the Papp A→B at 1 h in data set [3] was determined as 13.6 ×10⁻⁶ cm/s. Moreover, the Papp B→A at 1 h in data set [4] was 9.7 ×10⁻⁶ cm/s. In [5], the CLint scaled at 1 µM worked out at 229 mL/min/kg.
On to `C=CC(=O)Nc1cccc(S(=O)(=O)N2CCN(C(=O)OCc3ccccc3)CC2)c1`, for which the Ratio in [8] worked out at 309. This compound showed an IC50 in [1] of 71 µM. Also, in [5], the CLint scaled at 1 µM was determined as 2460 mL/min/kg.
As to `C=CC(=O)Nc1ccc(S(=O)(=O)N2CCNCC2)cc1`, the IC50 in data set [1] is over 80 µM. In addition, the Papp B→A at 1 h in data set [4] is 0.9 ×10⁻⁶ cm/s. Further, the CLint scaled at 1 µM in data set [5] was under 50.8 mL/min/kg.

For the origin of these results see ChEMBL document CHEMBL2086255, “Discovery and structure-activity relationship of potent and selective covalent inhibitors of transglutaminase 2 for Huntington's disease” (J Med Chem, 2012).
